# Tests used:
# Assay type in all cases: functional
# SK-MEL-28 [1] = test: Cytotoxicity against human SK-MEL-28 cells assessed as cell growth at 10 uM after 48 hrs by sulforhodamine B assay; details: SK-MEL-28, 48 h, read-out: Activity
# MCF7 [2] = test: Growth inhibition of human MCF7 cells after 48 hrs by sulforhodamine B assay; details: MCF7, 48 h
# Method in brief: (§1)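 NCI 60-cell screen, five-dose mode. Cells grown in RPMI 1640 with 5% FBS and 2 mM L-glutamine and plated at 5000-40,000 cells/well according to doubling time. After 24 h preincubation, a Tz plate was TCA-fixed. Five concentrations (10-fold or 1/2 log dilutions) were applied for 48 h at 37 °C. SRB staining read at 515 nm. IC50 taken from [(Ti-Tz)/(C-Tz)]×100 = 50.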
# MCF7 [3] = test: Cytotoxicity against human MCF7 cells assessed as cell growth at 10 uM after 48 hrs by sulforhodamine B assay; details: MCF7, 48 h, read-out: Activity
# KM12 = test: Cytotoxicity against human KM12 cells assessed as cell growth at 10 uM; details: read-out: Activity
# Method in brief: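 NCI-60 screen: cells grown in RPMI 1640 with 5% FBS and 2 mM L-glutamine, plated at 5000–40,000 cells/well according to doubling time, and preincubated 24 h at 37 °C, 5% CO2. The single 10 µM dose (DMSO stock) was added, then incubated 48 h. Cells were TCA-fixed and stained with 0.4% SRB, read at 515 nm, and growth % calculated against time-zero and control plates.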
# SR [4] = test: Cytotoxicity against human SR cells assessed as cell growth at 0.01 uM after 48 hrs by sulforhodamine B assay; details: read-out: Activity
# MDA-MB-435 = test: Cytotoxicity against human MDA-MB-435 cells assessed as cell growth at 0.01 uM after 48 hrs by sulforhodamine B assay; details: MDA-MB-435, 48 h, read-out: Activity
# PC-3 = test: Cytotoxicity against human PC3 cells assessed as cell growth at 10 uM after 48 hrs by sulforhodamine B assay; details: PC-3, 48 h, read-out: Activity
# [5] = Cytotoxicity against human […] cells assessed as cell growth at 10 uM after 48 hrs by sulforhodamine B assay; details: read-out: Activity
# NCI-H226 [6] = test: Cytotoxicity against human NCI-H226 cells assessed as cell growth at 1 uM after 48 hrs by sulforhodamine B assay; details: NCI-H226, 48 h, read-out: Activity
# DU-145 = test: Cytotoxicity against human DU145 cells assessed as cell growth at 0.01 uM after 48 hrs by sulforhodamine B assay; details: DU-145, 48 h, read-out: Activity
# SK-MEL-28 [7] = test: Cytotoxicity against human SK-MEL-28 cells assessed as cell growth at 100 nM after 48 hrs by sulforhodamine B assay; details: SK-MEL-28, 48 h, read-out: Activity
# MCF7 [8] = test: Cytotoxicity against human MCF7 cells assessed as cell growth at 100 nM after 48 hrs by sulforhodamine B assay; details: MCF7, 48 h, read-out: Activity
# RXF 393 [9] = test: Cytotoxicity against human RXF393 cells assessed as cell growth at 100 nM after 48 hrs by sulforhodamine B assay; details: RXF 393, 48 h, read-out: Activity
# SR [10] = test: Growth inhibition of human SR cells after 48 hrs by sulforhodamine B assay; method in brief: as §1
# SF-295 [11] = test: Cytotoxicity against human SF295 cells assessed as cell growth at 10 uM after 48 hrs by sulforhodamine B assay; details: SF-295, 48 h, read-out: Activity
# OVCAR-3 = test: Cytotoxicity against human OVCAR-3 cells assessed as cell growth at 0.01 uM after 48 hrs by sulforhodamine B assay; details: OVCAR-3, 48 h, read-out: Activity
# CCRF-CEM = test: Cytotoxicity against human CCRF-CEM cells assessed as cell growth at 10 uM; details: read-out: Activity
# Method in brief: (§2)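 Single-dose NCI-60 screen at 10 µM. Cells were grown in RPMI 1640 with 5% FBS and 2 mM L-glutamine, then treated for 48 h at 37 °C. Protein was measured by SRB staining with absorbance at 515 nm. Percentage growth was recorded, and inhibition percentage was calculated as 100 minus growth percentage.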
# NCI-H226 [12] = test: Growth inhibition of human NCI-H226 cells after 48 hrs by sulforhodamine B assay; details: NCI-H226, 48 h; for CC50: read-out: LC50 (the source's name); method in brief: as §1
# HCC 2998 [13] = test: Growth inhibition of human HCC2998 cells after 48 hrs by sulforhodamine B assay; details: HCC 2998, 48 h; for CC50: read-out: LC50 (the source's name); method in brief: as §1
# MCF7 [14] = test: Cytotoxicity against human MCF7 cells assessed as cell growth at 1 uM after 48 hrs by sulforhodamine B assay; details: MCF7, 48 h, read-out: Activity
# HOP-92 = test: Cytotoxicity against human HOP92 cells assessed as cell growth at 10 uM; details: read-out: Activity; method in brief: as §2
# SK-MEL-28 [15] = test: Cytotoxicity against human SK-MEL-28 cells assessed as cell growth at 0.001 uM after 48 hrs by sulforhodamine B assay; details: SK-MEL-28, 48 h, read-out: Activity
# ACHN = test: Cytotoxicity against human ACHN cells assessed as cell growth at 0.01 uM after 48 hrs by sulforhodamine B assay; details: read-out: Activity
# SK-MEL-28 [16] = test: Growth inhibition of human SK-MEL-28 cells after 48 hrs by sulforhodamine B assay; details: SK-MEL-28, 48 h; for CC50: read-out: LC50 (the source's name); method in brief: as §1
# RXF 393 [17] = test: Growth inhibition of human RXF393 cells after 48 hrs by sulforhodamine B assay; details: RXF 393, 48 h; method in brief: as §1
# 786-0 = test: Cytotoxicity against human 786-0 cells assessed as cell growth at 10 uM after 48 hrs by sulforhodamine B assay; details: 786-0, 48 h, read-out: Activity
# SR [18] = test: Cytotoxicity against human SR cells assessed as cell growth at 1 uM after 48 hrs by sulforhodamine B assay; details: read-out: Activity
# RXF 393 [19] = test: Cytotoxicity against human RXF393 cells assessed as cell growth at 1 uM after 48 hrs by sulforhodamine B assay; details: RXF 393, 48 h, read-out: Activity
# SF-295 [20] = test: Cytotoxicity against human SF295 cells assessed as cell growth at 100 nM after 48 hrs by sulforhodamine B assay; details: SF-295, 48 h, read-out: Activity
# CAKI-1 = test: Cytotoxicity against human Caki1 cells assessed as cell growth at 1 uM after 48 hrs by sulforhodamine B assay; details: CAKI-1, 48 h, read-out: Activity
# RXF 393 [21] = test: Cytotoxicity against human RXF393 cells assessed as cell growth at 0.001 uM after 48 hrs by sulforhodamine B assay; details: RXF 393, 48 h, read-out: Activity
# HCC 2998 [22] = test: Cytotoxicity against human HCC2998 cells assessed as cell growth at 1 uM after 48 hrs by sulforhodamine B assay; details: HCC 2998, 48 h, read-out: Activity
# HCC 2998 [23] = test: Cytotoxicity against human HCC2998 cells assessed as cell growth at 10 uM after 48 hrs by sulforhodamine B assay; details: HCC 2998, 48 h, read-out: Activity
# SR [24] = test: Cytotoxicity against human SR cells assessed as cell growth at 100 nM after 48 hrs by sulforhodamine B assay; details: read-out: Activity
# NCI-H226 [25] = test: Cytotoxicity against human NCI-H226 cells assessed as cell growth at 100 nM after 48 hrs by sulforhodamine B assay; details: NCI-H226, 48 h, read-out: Activity
smiles,measurement,setting,value
COc1cc(C)cc(-c2c(-c3ccnc(-c4ccc(C(C)=O)cc4)c3)cnn2CC#N)c1,growth at 10 µM,SK-MEL-28 [1],46%
same,GI50,MCF7 [2],3.25 µM
same,LC50,MCF7 [2],> 100 µM
same,TGI,MCF7 [2],> 100 µM
same,growth at 10 µM,MCF7 [3],17%
same,growth at 10 µM,KM12,80.2%
same,growth at 0.01 µM,SR [4],95%
same,growth at 0.01 µM,MDA-MB-435,91%
same,growth at 10 µM,PC-3,27%
same,growth at 10 µM,[5],-1%
same,growth at 1 µM,NCI-H226 [6],34%
same,growth at 0.01 µM,DU-145,100%
same,growth at 0.1 µM,SK-MEL-28 [7],95%
same,growth at 0.1 µM,MCF7 [8],86%
same,growth at 0.1 µM,RXF 393 [9],94%
same,GI50,SR [10],2.87 µM
same,LC50 (concentration killing 50% of cells),SR [10],> 100 µM
same,TGI,SR [10],> 100 µM
same,growth at 10 µM,SF-295 [11],35%
same,growth at 0.01 µM,OVCAR-3,106%
same,growth at 10 µM,CCRF-CEM,53.7%
same,GI50,NCI-H226 [12],5.47 µM
same,TGI,NCI-H226 [12],> 100 µM
same,CC50,NCI-H226 [12],> 100 µM
same,GI50,HCC 2998 [13],3.41 µM
same,TGI,HCC 2998 [13],> 100 µM
same,CC50,HCC 2998 [13],> 100 µM
same,growth at 1 µM,MCF7 [14],16%
same,growth at 10 µM,HOP-92,23.5%
same,growth at 0.001 µM,SK-MEL-28 [15],90%
same,growth at 0.01 µM,ACHN,96%
same,GI50,SK-MEL-28 [16],7.66 µM
same,TGI,SK-MEL-28 [16],> 100 µM
same,CC50,SK-MEL-28 [16],> 100 µM
same,GI50,RXF 393 [17],2.32 µM
same,LC50 (concentration killing 50% of the starting cells),RXF 393 [17],> 100 µM
same,TGI,RXF 393 [17],6.02 µM
same,growth at 10 µM,786-0,20%
same,growth at 1 µM,SR [18],18%
same,growth at 1 µM,RXF 393 [19],-27%
same,growth at 0.1 µM,SF-295 [20],85%
same,growth at 1 µM,CAKI-1,29%
same,growth at 0.001 µM,RXF 393 [21],86%
same,growth at 1 µM,HCC 2998 [22],2%
same,growth at 10 µM,HCC 2998 [23],5%
same,growth at 0.1 µM,SR [24],77%
same,growth at 0.1 µM,NCI-H226 [25],96%
COc1cc(C)cc(-c2c(-c3ccnc(-c4ccc(N(C)C)cc4)c3)cnn2CC#N)c1,growth at 10 µM,PC-3,4%
same,growth at 10 µM,SF-295 [11],-30%
same,growth at 0.01 µM,OVCAR-3,63%
same,growth at 10 µM,CCRF-CEM,3.55%
same,growth at 10 µM,HOP-92,29.1%
same,growth at 10 µM,786-0,6%
same,growth at 1 µM,CAKI-1,-21%
Cc1cc(O)cc(-c2nn(CC#N)cc2-c2ccnc(-c3ccc(Oc4ccccc4)cc3)c2)c1,growth at 10 µM,SK-MEL-28 [1],-100%
same,GI50,MCF7 [2],2.23 µM
same,LC50,MCF7 [2],21.9 µM
same,TGI,MCF7 [2],5.48 µM
same,growth at 10 µM,MCF7 [3],-82%
same,growth at 10 µM,KM12,39.9%
same,growth at 0.01 µM,SR [4],95%
same,growth at 0.01 µM,MDA-MB-435,95%
same,growth at 10 µM,PC-3,-60%
same,growth at 10 µM,[5],-14%
same,growth at 1 µM,NCI-H226 [6],6%
same,growth at 0.01 µM,DU-145,96%
same,growth at 0.1 µM,SK-MEL-28 [7],95%
same,growth at 0.1 µM,MCF7 [8],95%
same,growth at 0.1 µM,RXF 393 [9],101%
same,GI50,SR [10],3.77 µM
same,LC50 (concentration killing 50% of cells),SR [10],> 100 µM
same,TGI,SR [10],37.2 µM
same,growth at 10 µM,SF-295 [11],-61%
same,growth at 0.01 µM,OVCAR-3,103%
same,GI50,NCI-H226 [12],3.22 µM
same,TGI,NCI-H226 [12],12.2 µM
same,CC50,NCI-H226 [12],64.5 µM
same,GI50,HCC 2998 [13],1.91 µM
same,TGI,HCC 2998 [13],3.39 µM
same,CC50,HCC 2998 [13],6.02 µM
same,growth at 1 µM,MCF7 [14],-34%
same,growth at 0.001 µM,SK-MEL-28 [15],91%
same,growth at 0.01 µM,ACHN,95%
same,GI50,SK-MEL-28 [16],4.92 µM
same,TGI,SK-MEL-28 [16],17 µM
same,CC50,SK-MEL-28 [16],41.4 µM
same,GI50,RXF 393 [17],2.08 µM
same,LC50 (concentration killing 50% of the starting cells),RXF 393 [17],8.92 µM
same,TGI,RXF 393 [17],4.31 µM
same,growth at 10 µM,786-0,-93%
same,growth at 1 µM,SR [18],16%
same,growth at 1 µM,RXF 393 [19],-58%
same,growth at 0.1 µM,SF-295 [20],87%
same,growth at 1 µM,CAKI-1,-24%
same,growth at 0.001 µM,RXF 393 [21],88%
same,growth at 1 µM,HCC 2998 [22],-94%
same,growth at 10 µM,HCC 2998 [23],-95%
same,growth at 0.1 µM,SR [24],96%
same,growth at 0.1 µM,NCI-H226 [25],95%

# Reference: ChEMBL document CHEMBL1165950, “Design and synthesis of new potent anticancer pyrazoles with high FLT3 kinase inhibitory selectivity” (Bioorg Med Chem, 2010)
